TLR9-MyD88 inh: inhibitors of human TLR9-MyD88 binding | CHO BLA complementation TLR9-MyD88, CCF4 FRET ratio | 340,000 compounds, 0.21% hits | inhibition, % at 4.98 µM | Q9NR96+Q99836;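 active = inhibition above the mean over all tested compounds plus 3 SD, cut at about 21% in these data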;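 also: 0% = DMSO only wells and 100% = clavulanate BLA inhibitor control wells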
NOD2 RIPK2 PPI: blocks binding of human NOD2 to RIPK2. CHO BLA complementation NOD2-RIPK2, CCF4 ratio. AID 624267. 360,000 compounds, 0.38% hits. inhibition, % at 4.98 µM. O43353; in the data active = inhibition above about 21%;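 also: 0% = vehicle only and 100% = reference blocker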
Target sequence (O43353 whole entry, looked up): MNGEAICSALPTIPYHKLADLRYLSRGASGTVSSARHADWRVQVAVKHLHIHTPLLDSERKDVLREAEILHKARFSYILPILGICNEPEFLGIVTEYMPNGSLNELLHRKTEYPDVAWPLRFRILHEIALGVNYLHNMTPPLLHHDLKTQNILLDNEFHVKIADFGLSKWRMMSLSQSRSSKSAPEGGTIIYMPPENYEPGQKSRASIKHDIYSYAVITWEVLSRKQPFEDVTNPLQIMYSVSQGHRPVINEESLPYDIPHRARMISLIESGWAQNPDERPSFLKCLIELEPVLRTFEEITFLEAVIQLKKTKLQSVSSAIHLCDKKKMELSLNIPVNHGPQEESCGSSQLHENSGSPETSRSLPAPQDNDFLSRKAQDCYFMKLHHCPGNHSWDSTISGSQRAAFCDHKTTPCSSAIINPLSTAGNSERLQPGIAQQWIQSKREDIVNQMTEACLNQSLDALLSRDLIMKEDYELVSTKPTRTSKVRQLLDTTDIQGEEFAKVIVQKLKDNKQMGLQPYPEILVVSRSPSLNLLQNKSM
TLR4-MyD88 BLA: inhibitors of human TLR4-MyD88 binding | O00206+Q99836 | HeLa CL3-4 TLR4/MyD88 BLA complementation, FRET ratio | inhibition, % at 8.4 µM | 200,000 compounds, 0.18% hits | AID 861; in the data active = inhibition above about 25%;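 also: 0% = vehicle and 100% = reference inhibitor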
MC4R antag cAMP: blocks human MC4R cAMP signaling; P32245; 360,000 compounds, 0.48% hits; inhibition, % at 6.5 µM; MC4R-expressing cells, MTII-stimulated cAMP, LANCE TR-FRET;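 active = inhibition above its plate's cutoff, the mean of tested wells on that plate plus 3 SD, cut at about 29% in these data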;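 also: 0% = Melanotan II alone and 100% = Melanotan II plus saturating MCL0020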
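material = U2OS cells stably expressing human melanocortin 4 receptor (MC4R) | also added = Melanotan II challenge | dosing = single nominal compound dose of 6.5 µM | detection = TR-FRET with Eu-cAMP and labeled anti-cAMP, 671 nm | replication = singlicate | timing = compound 30 min, challenge 1 h, detection 1 h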
NTR1 ag: activates human neurotensin receptor 1; AID 493036; NTR1-U2OS beta-arrestin-GFP spot imaging, agonist mode; activation, % at 20 µM; P30989; 330,000 compounds, 0.17% hits;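 active = activation at or above 40% of the spot to cytoplasm intensity ratio, with at least 20 cells analyzed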;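 also: 0% = DMSO without peptide and 100% = 100 nM NTR1 peptide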
MC4R ag barr: human MC4R agonism via beta-arrestin. P32245. U2OS MC4R beta-arrestin complementation, luminescence; percent of melanotan II response, DMSO zero. activation, % at 8.9 µM. 360,000 compounds, 0.98% hits. AID 540308;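 active = activation above a per-plate cutoff, the mean activation of sample wells on that plate plus 3 SD, cut at about 8% in these data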
MC4R barr conf: human MC4R beta-arrestin agonism confirmation. shares compounds with MC4R ag barr. U2OS MC4R beta-arrestin recruitment, luminescence; scaled DMSO 0%, Melanotan II 100%. activation, % at 8.9 µM. 2,400 compounds, 31% hits;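 active = mean activation across replicates above the hit cutoff set in the earlier primary screen, cut at about 8% in these data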
MOR-DOR barr ag: activates mu-delta opioid heterodimer, MC4R agonist counter-screen | shares compounds with MC4R ag barr | U2OS PathHunter beta-arrestin, beta-gal luminescence; percent of deltorphin B response, DMSO zero | activation, % at 9.2 µM | AID 602194 | 2,400 compounds, 5.8% hits;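 active = mean activation across replicates exceeds the hit threshold derived in the earlier primary screen, cut at about 18% in these data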;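 also: 100% = deltorphin B at 0.9 µM final and 0% = DMSO alone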
* hit, by the source's call; · = not tested or not shown. A selection: hits, their analogues and other compounds. The true share with any hit is near 1.9%.

SMILES	TLR9-MyD88 inh	NOD2 RIPK2 PPI	TLR4-MyD88 BLA	MC4R antag cAMP	NTR1 ag	MC4R ag barr	MC4R barr conf	MOR-DOR barr ag
Cc1ccc(O)c(-c2cc(-c3cccc(F)c3)n[nH]2)c1	-3	6	-3	-8	10	10*	5	7
N#CCC(CNc1ncc(C(F)(F)F)cc1Cl)OC(=O)c1ccc(Cl)cc1 (stereo not drawn)	5	-4	-3	0	8	0	·	·
CCOC(=O)c1cc(C(=O)NC(C)c2ccccc2)c(=O)[nH]c1C (stereo not drawn)	-10	10	·	11	1	1	·	·
COc1ccc2nc(C)cc(SCC(=O)NNC(=O)COc3ccc(C)cc3)c2c1	5	6	-5	7	3	10*	-2	2
COc1ccc(NC(=O)c2cccc3c(Br)cccc23)cc1	-7	-3	·	5	2	12*	-2	5
COc1ccc(Cn2c(C)c(C)c(C#N)c2NC(=O)Nc2cccc(Cl)c2)cc1	-5	2	1	-7	-2	21*	3	6
COc1ccc(C=C2SC(=S)N(CCCN3CCOCC3)C2=O)c(OC)c1	7	13	·	7	·	15*	5	21*
Nc1ccc(-c2cc(NC=O)c3ncc(-c4cccc(C(F)(F)F)c4)n3c2)cn1	·	4	·	-18	·	11*	5	5
Cc1cc2oc(C(=O)Nc3nonc3C)c(C)c2cc1C	-9	-3	·	18	1	14*	-2	5
CCCc1ccc(C(=O)Cn2nc(C(=O)O)c3ccccc3c2=O)cc1	-3	3	-3	6	5	10*	4	5
CC1CCN(S(=O)(=O)c2ccc(S(=O)(=O)N3CCC4(CC3)OCCO4)cc2)CC1	4	-14	-9	3	1	0	·	·
COc1nc(-c2ccccc2)ccc1-c1noc(-c2ccco2)n1	-15	5	-4	2	4	31*	0	3
Cc1nc2ccccc2n1C(C)c1nc2ccccc2n1CC(=O)c1ccc(OC(F)(F)F)cc1 (stereo not drawn)	·	9	·	·	·	·	·	·
CN1CCC(N(C)C(=O)/C(C#N)=C/c2ccccc2)CC1	1	-4	·	-1	·	-1	·	·
COc1ccc(C(=O)Cn2c(NCCCO)nc3ccccc32)cc1	-1	6	·	1	·	1	·	·
Cc1nc(NC(=O)CSc2nc3cccnc3n2Cc2ccccc2)sc1C	4	7	-7	-3	14	26*	3	8
COCCNC(=O)Cn1nc(-c2ccccc2F)ccc1=O	-12	-5	·	0	0	1	·	·
Cc1ccc(C)c(NS(=O)(=O)c2ccc(-c3cnc(C4CC4)o3)cc2)c1	3	11	·	-19	4	-3	·	·
CCOC(=O)c1c(C)[nH]c(C(=O)Cn2nnc(-c3ccccc3)n2)c1C	0	1	-4	2	0	13*	2	9
CN(C)CCNC(=O)c1cccc(-c2cc(NC=O)c3ncc(-c4cccc(C(F)(F)F)c4)n3c2)c1	·	12	·	-6	·	23*	29*	7
COc1cc(-c2cnc3c(NC=O)cc(-c4cccc(C(F)(F)F)c4)cn23)cc(OC)c1OC	·	-6	·	-1	·	18*	7	5
Cc1cc(C(=O)N/N=C/c2cc(Br)c(Br)o2)n[nH]1	-15	-8	·	-3	0	1	·	·
O=C(/C=C/c1cccs1)c1ccc(NC(=O)c2cccc(Br)c2)cc1	3	-5	14	8	5	3	·	·
CC1CCC(C(C)C)C(OC(=O)C[n+]2cc(-c3ccc(Cl)cc3)n3c2CCCCC3)C1 (stereo not drawn)	-5	3	14	8	22	34*	25*	7
Cc1ccccc1NC(=O)CCS(=O)(=O)c1cccc2nonc12	1	-5	·	12	0	0	·	·
SMILES	TLR9-MyD88 inh	NOD2 RIPK2 PPI	TLR4-MyD88 BLA	MC4R antag cAMP	NTR1 ag	MC4R ag barr	MC4R barr conf	MOR-DOR barr ag
COc1ccc2sc(N(CCCN(C)C)C(=O)c3nc4ccccc4s3)nc2c1	-3	-2	-14	-10	-1	12*	8.3*	10
C[C@@H]1CN([C@@H](C)CO)C(=O)c2cc(Br)cnc2O[C@H]1CN(C)C(=O)c1ccncc1	7	-9	·	5	·	0	·	·
Cc1cccc2cc(COC(=O)c3cccs3)c(=O)[nH]c12	-16	6	-11	9	4	23*	1	4
Cc1sc2nc(C)n(/N=C/c3ccccc3O)c(=O)c2c1C	-1	-7	-16	5	3	13*	3	3
COc1cccc(/C=N/NC(=O)CCn2c3ccccc3c3ccccc32)c1	-2	0	12	2	31	14*	4	7
COCCN1C[C@@H](CO)O[C@@H](n2cnc3c(N(C)C(C)C)ncnc32)C1	·	5	·	5	·	1	·	·
CN(C)c1ccc(/C=N\Nc2nc(-c3ccccc3)cc(=O)[nH]2)cc1	0	7	9	-1	4	27*	4	5
CC(C)c1ccc(NC(=O)C2CCN(c3ncnc4c3nc3n4CCCCC3)CC2)cc1	-21	3	·	25	14	27*	1	15
NC(=S)Nc1ccc(S(=O)(=O)c2ccc(NC(N)=S)cc2)cc1	2	-4	·	13	2	-3	·	·
CO/N=C(/CS(=O)Cc1ccc(Cl)cc1)c1ccc(Cl)cc1 (stereo not drawn)	-3	-4	9	11	4	14*	0	6
CCc1nc2ccc(C(=O)N3CCN(S(=O)(=O)CC)CC3)cn2c1N(C)Cc1cccs1	·	0	·	4	·	-4	·	·
COc1ccc(C(=O)Cn2c(C(=O)/C=C/c3ccccc3)nc3ccccc32)cc1	-2	-6	-6	11	17	23*	9.4*	4
Cc1nn(-c2ccccc2)c(Cl)c1C(=O)NCCN(C)C	-5	-7	-10	1	-2	-2	·	·
